{
  "source": "ChEMBL document CHEMBL3297742",
  "about": "“Tetrahydronaphthyridine and dihydronaphthyridinone ethers as positive allosteric modulators of the metabotropic glutamate receptor 5 (mGlu₅)” (J Med Chem, 2014)",
  "key": {"[1]": {"target": "Metabotropic glutamate receptor 7 (Rattus norvegicus, UniProt P35400)", "sequence (P35400 whole entry)": "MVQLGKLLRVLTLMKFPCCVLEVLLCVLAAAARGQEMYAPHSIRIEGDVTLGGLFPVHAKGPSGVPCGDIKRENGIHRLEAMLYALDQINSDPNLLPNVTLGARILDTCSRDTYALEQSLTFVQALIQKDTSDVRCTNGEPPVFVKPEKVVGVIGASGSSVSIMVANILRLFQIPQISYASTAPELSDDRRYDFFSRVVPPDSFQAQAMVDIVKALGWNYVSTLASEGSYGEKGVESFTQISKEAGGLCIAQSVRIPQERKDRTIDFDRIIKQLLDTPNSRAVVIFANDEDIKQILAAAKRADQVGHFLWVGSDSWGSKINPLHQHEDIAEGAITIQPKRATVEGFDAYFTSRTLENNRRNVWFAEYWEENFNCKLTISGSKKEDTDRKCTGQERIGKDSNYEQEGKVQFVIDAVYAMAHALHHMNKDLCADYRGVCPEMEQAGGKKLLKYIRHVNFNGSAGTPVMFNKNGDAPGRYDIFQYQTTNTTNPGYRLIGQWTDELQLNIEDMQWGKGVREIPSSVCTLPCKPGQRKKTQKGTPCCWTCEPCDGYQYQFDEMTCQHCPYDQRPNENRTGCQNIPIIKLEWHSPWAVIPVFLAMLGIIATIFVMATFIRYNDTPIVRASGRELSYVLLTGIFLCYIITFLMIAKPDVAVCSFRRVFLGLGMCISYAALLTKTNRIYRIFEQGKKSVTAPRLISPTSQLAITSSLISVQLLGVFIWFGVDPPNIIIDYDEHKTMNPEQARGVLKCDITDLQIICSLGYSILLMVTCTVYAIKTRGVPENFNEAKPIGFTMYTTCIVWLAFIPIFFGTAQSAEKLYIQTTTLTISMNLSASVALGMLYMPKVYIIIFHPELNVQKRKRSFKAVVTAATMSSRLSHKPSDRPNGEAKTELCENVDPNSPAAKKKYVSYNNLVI", "assay": "Positive allosteric modulator activity at rat mGlu7 receptor expressed in HEK293 cells assessed as L-AP4-induced GIRK channel-mediated thallium flux treated 140s prior to L-AP4 challenge by fluorescence analysis", "format": "cell-based", "summary_of_the_method": "(§1)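 HEK293-GIRK cells expressing rat mGlu2, 3, 4, 6, 7 or 8, 15000 cells/well. Vehicle or 10 µM compound added, then 140 s later a glutamate CRC (L-AP4 for mGlu7) in thallium buffer (12 mM thallium sulfate, 10 mM HEPES). Thallium flux through GIRK read by fluorescence.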"}, "[2]": {"assay": "Cmax in Sprague-Dawley rat at 10 mg/kg, po", "format": "ADME, organism-based", "parameters": "dose 10 mg/kg, route oral", "conditions": "in vivo"}, "Rattus norvegicus [3]": {"tested_on": "Rattus norvegicus", "assay": "Toxicity in Sprague-Dawley rat assessed as autonomic nervous system deficit at 100 mg/kg, po measured up to 4 hrs by irwin neurological test", "format": "organism-based", "parameters": "dose 100 mg/kg, route oral", "conditions": "in vivo", "summary_of_the_method": "(§2)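 Male Sprague–Dawley rats (250–300 g) scored at baseline, then given vehicle (20% HP-β-CD) or 100 mg/kg po (n = 6 each). Modified Irwin battery repeated at 30 min, 1 h and 4 h; each end point scored 0, 1 or 2; significance taken at p ≤ 0.05.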"}, "Cytochrome P450 3A4": {"target": "Cytochrome P450 3A4 (Homo sapiens, UniProt P08684)", "sequence (P08684 whole entry)": "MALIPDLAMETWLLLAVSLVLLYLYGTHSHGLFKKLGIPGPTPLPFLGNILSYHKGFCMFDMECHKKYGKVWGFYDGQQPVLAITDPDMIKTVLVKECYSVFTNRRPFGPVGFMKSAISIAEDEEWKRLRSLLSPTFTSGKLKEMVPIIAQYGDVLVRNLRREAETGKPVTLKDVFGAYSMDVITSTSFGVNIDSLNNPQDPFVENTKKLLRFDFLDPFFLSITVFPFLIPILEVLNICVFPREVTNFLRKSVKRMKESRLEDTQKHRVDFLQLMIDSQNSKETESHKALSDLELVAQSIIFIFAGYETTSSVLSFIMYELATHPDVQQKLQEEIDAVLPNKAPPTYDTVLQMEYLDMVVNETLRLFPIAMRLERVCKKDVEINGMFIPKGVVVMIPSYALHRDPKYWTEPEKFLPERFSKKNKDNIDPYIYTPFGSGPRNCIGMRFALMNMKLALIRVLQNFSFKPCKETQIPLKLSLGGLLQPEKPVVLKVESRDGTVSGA", "assay": "Inhibition of CYP3A4 in human liver microsomes", "format": "ADME", "summary_of_the_method": "(§3)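 CYP1A2, 2C9, 2D6 and 3A4 inhibition measured together in a cocktail assay with human liver microsomes and known probe substrates; IC50 determined.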"}, "[4]": {"assay": "Fraction unbound in rat brain", "format": "ADME, tissue-based", "summary_of_the_method": "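Fraction unbound measured by rat brain homogenate binding.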"}, "[5]": {"assay": "Kinetic solubility of the compound in buffer at pH 2", "format": "physicochemical", "summary_of_the_method": "(§4)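 Kinetic aqueous solubility measured in buffers at pH 2, 4 and 7.4.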"}, "[6]": {"target": "Metabotropic glutamate receptor 6 (Rattus norvegicus, UniProt P35349)", "sequence (P35349 whole entry)": "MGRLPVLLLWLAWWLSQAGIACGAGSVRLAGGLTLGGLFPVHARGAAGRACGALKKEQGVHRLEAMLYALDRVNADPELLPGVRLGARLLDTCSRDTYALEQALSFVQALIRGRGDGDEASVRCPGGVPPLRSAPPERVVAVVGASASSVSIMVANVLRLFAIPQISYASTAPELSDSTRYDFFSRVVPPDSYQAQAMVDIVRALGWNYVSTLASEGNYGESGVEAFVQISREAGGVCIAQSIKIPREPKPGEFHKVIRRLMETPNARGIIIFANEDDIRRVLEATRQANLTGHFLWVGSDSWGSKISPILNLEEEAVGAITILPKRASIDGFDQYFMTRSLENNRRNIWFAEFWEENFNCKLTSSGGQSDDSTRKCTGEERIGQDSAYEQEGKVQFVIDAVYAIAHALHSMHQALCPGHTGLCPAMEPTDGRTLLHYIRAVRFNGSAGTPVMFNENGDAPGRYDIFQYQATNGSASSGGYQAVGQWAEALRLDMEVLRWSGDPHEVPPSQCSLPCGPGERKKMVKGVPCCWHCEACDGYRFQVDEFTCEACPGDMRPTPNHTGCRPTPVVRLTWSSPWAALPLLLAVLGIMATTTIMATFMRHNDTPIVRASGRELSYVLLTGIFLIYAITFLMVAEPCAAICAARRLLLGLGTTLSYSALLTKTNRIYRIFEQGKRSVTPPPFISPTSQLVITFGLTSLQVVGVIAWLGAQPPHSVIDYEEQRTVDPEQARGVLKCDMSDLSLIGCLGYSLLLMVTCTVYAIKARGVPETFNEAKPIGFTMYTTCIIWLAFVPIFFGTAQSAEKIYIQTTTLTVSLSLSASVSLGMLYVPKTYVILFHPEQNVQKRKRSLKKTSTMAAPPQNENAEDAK", "assay": "Positive allosteric modulator activity at rat mGlu6 receptor expressed in HEK293 cells assessed as glutamate-induced GIRK channel-mediated thallium flux treated 140s prior to gluatamate challenge by fluorescence analysis", "format": "cell-based", "summary_of_the_method": "as §1"}, "Plasma": {"tested_on": "Plasma", "assay": "Fraction unbound in human plasma", "format": "ADME, cell-free"}, "Cytochrome P450 2C9": {"target": "Cytochrome P450 2C9 (Homo sapiens, UniProt P11712)", "sequence (P11712 whole entry)": "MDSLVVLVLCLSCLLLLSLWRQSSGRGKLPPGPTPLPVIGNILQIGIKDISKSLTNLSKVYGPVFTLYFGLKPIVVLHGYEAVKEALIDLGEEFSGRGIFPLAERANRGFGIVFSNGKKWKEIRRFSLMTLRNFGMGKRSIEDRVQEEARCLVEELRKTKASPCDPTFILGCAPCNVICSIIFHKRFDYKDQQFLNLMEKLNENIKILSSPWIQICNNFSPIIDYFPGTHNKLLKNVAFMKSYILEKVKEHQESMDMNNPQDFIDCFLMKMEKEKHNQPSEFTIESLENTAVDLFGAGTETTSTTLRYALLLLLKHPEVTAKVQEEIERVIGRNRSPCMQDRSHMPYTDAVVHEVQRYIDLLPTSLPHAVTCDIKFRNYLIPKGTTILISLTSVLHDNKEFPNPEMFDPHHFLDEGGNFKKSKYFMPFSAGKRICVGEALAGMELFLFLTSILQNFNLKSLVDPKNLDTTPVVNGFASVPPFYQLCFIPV", "assay": "Inhibition of CYP2C9 in human liver microsomes", "format": "ADME", "summary_of_the_method": "as §3"}, "[7]": {"assay": "Kinetic solubility of the compound in buffer at pH 4", "format": "physicochemical", "summary_of_the_method": "as §4"}, "Rattus norvegicus [8]": {"tested_on": "Rattus norvegicus", "assay": "Toxicity in Sprague-Dawley rat assessed as somatomotor nervous system deficit at 100 mg/kg, po measured up to 4 hrs by irwin neurological test", "format": "organism-based", "parameters": "dose 100 mg/kg, route oral", "conditions": "in vivo", "summary_of_the_method": "as §2"}, "[9]": {"assay": "Drug uptake in Sprague-Dawley rat brain at 56.6 mg/kg, po after 1.5 hrs by LC-MS/MS analysis", "format": "ADME, organism-based", "parameters": "dose 56.6 mg/kg, route oral", "conditions": "read-out: Drug uptake", "summary_of_the_method": "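Male Sprague–Dawley rats (250–375 g), fasted overnight, were dosed orally at 56.6 mg/kg in 20% HP-β-cyclodextrin (pH 6–7) during an amphetamine hyperlocomotion screen. Brain and plasma were taken at 1.5 h. Brain was homogenized in 70:30 2-propanol:water, and samples were diluted in acetonitrile with 50 nM carbamazepine internal standard. Analysis was C18 gradient LC-ESI-MS/MS against a standard curve.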"}},
  "data": [
    {"smiles": "O=C1NCCc2nc(OCc3cccc(F)c3)ccc21", "values": [
      {"measurement": "EC50", "setting": "[1]", "value": "> 10", "unit": "µM"},
      {"measurement": "Cmax", "setting": "[2]", "value": 3.36, "unit": "µM"},
      {"measurement": "Activity", "setting": "Rattus norvegicus [3]", "value": "Non-toxic"},
      {"measurement": "IC50", "setting": "Cytochrome P450 3A4", "value": "> 30", "unit": "µM"},
      {"measurement": "fraction unbound", "setting": "[4]", "value": 0.02},
      {"measurement": "Kinetic_solubility", "setting": "[5]", "value": 38, "unit": "µM"},
      {"measurement": "EC50", "setting": "[6]", "value": "> 10", "unit": "µM"},
      {"measurement": "Fu", "setting": "Plasma", "value": 0.047},
      {"measurement": "IC50", "setting": "Cytochrome P450 2C9", "value": "> 30", "unit": "µM"},
      {"measurement": "Kinetic_solubility", "setting": "[7]", "value": 29, "unit": "µM"},
      {"measurement": "Activity", "setting": "Rattus norvegicus [8]", "value": "Non-toxic"},
      {"measurement": "concentration at 1.5 h", "setting": "[9]", "value": 16.6, "unit": "µM"}
    ]}
  ]
}
